We go through 31 compounds from ChEMBL document CHEMBL1157456, “Unsymmetric aryl-alkyl disulfide growth inhibitors of methicillin-resistant Staphylococcus aureus and Bacillus anthracis” (Bioorg Med Chem, 2008).

In assay [1] the test system is Staphylococcus aureus. As to the kind of experiment: Antibacterial activity against Staphylococcus aureus ATCC 25923 assessed as inhibition zone diameter at 20 ug after 24 hrs by Kirby-Bauer test. The settings on record: ATCC 25923, 24 h, read-out: IZ. The format is functional. The procedure, abridged: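 Kirby-Bauer on TSA: a 0.5 McFarland saline suspension was spread as a lawn. 6 mm wells were bored and given 20 µL of 1 mg/mL compound in DMSO (20 ug). Plates ran 24 h at 37 °C. Inhibition zone diameter was averaged over 3 trials.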

Assay [2] relates to Staphylococcus aureus. As to the kind of experiment: Antibacterial activity against Staphylococcus aureus ATCC 25923 after 24 hrs by serial dilution method. The settings on record: for MIC: ATCC 25923, 24 h. It is filed as functional.
Assay [3] concerns Escherichia coli. As to the kind of experiment: Inhibition of purified Escherichia coli FabH at 1 uM by trichloroacetic acid precipitation assay relative to control. In a few lines: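 Purified ecFabH (100 nM monomer) was preincubated 15 min at room temperature with 1 µM compound in 50 mM sodium phosphate pH 7.4, without CoA. It was then added to [1-14C]acetyl-CoA (40 µM) and malonyl-ACP (10 µM), made with S. glaucescens FabD/ACP. 3-Ketoacyl-ACP was measured by TCA precipitation, as % inhibition versus a no-inhibitor control, in duplicate.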

For assay [4], the system named is Bacillus anthracis. Kind of assay: Antibacterial activity against Bacillus anthracis after 24 hrs by serial dilution method. It is filed as functional.
Assay [5] concerns Staphylococcus aureus. As to the kind of experiment: Antibacterial activity against methicillin-resistant Staphylococcus aureus ATCC 43300 after 24 hrs by serial dilution method. The format is functional. The settings on record: ATCC 43300, 24 h.
In assay [6] the test system is Bacillus anthracis. Kind of assay: Antibacterial activity against Bacillus anthracis assessed as inhibition zone diameter at 20 ug after 24 hrs by Kirby-Bauer test. It is filed as functional. As to conditions: read-out: IZ.
Assay [7] concerns the target T1, Mycobacterial beta-ketoacyl-[acyl-carrier-protein] synthase III (Mycobacterium tuberculosis) (UniProt P9WNG3).
T1 sequence (whole entry): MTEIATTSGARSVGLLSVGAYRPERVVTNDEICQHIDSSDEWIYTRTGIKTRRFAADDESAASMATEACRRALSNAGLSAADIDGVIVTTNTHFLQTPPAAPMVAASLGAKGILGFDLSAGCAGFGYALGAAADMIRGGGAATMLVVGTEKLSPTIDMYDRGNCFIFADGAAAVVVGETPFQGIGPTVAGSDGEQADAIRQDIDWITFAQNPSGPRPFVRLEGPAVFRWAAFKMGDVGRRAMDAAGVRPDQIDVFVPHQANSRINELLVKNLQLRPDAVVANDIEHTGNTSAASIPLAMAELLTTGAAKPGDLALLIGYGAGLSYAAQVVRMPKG
As to the kind of experiment: Inhibition of Mycobacterium tuberculosis FabH.

Assay [8] in a line: Inhibition of Escherichia coli FabH.
Assay [9] deals with Escherichia coli. As to the kind of experiment: Inhibition of purified Escherichia coli FabH at 5 uM by trichloroacetic acid precipitation assay relative to control. In a few lines:
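ecFabH (100 nM monomer) was preincubated 15 min at room temperature with 5 µM disulfide in 50 mM sodium phosphate pH 7.4. Radiolabeled 3-ketoacyl-ACP was formed from [1-14C]acetyl-CoA (40 µM) and malonyl-ACP (10 µM), the latter from a coupled S. glaucescens FabD/ACP system. Product was collected by TCA precipitation. Activity was expressed as % decrease versus a no-compound control, in duplicate.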

The test system of assay [10] is Escherichia coli. Kind of assay: Antibacterial activity against Escherichia coli K12 ATCC 23590 after 24 hrs by serial dilution method. It is filed as functional. The settings on record: K12, 24 h.

pIC50: −log10 of the molar value. Values after ≈ are worked out from the molar mass of the structure shown. Active and inactive are the calls of the source. The rule behind the calls is not given here.

As for `CSSc1ccc(N)cc1`, in [1], the zone of inhibition at 20 µg/disc was found to be 0 mm.

For `CSc1ccc([N+](=O)[O-])cc1`, the outcome in assay [2] was inactive.

With `CN[C@H](CC(C)C)C(=O)N[C@H]1C(=O)N[C@@H](CC(N)=O)C(=O)N[C@H]2C(=O)N[C@H]3C(=O)N[C@H](C(=O)N[C@H](C(=O)O)c4cc(O)cc(O)c4-c4cc3ccc4O)[C@H](O)c3ccc(c(Cl)c3)Oc3cc2cc(c3O[C@@H]2O[C@H](CO)[C@@H](O)[C@H](O)[C@H]2O[C@H]2C[C@](C)(N)[C@H](O)[C@H](C)O2)Oc2ccc(cc2Cl)[C@H]1O` [VANCOMYCIN], in assay [1], the zone of inhibition at 20 µg/disc amounted to 27 mm. Besides, inhibition of growth in assay [2] (MIC) required 0.25 µg/mL (≈ 0.173 µM).

In the case of `CCOc1cccc(SSC)c1`, the zone of inhibition at 20 µg/disc in assay [1] is 9 mm.

The compound `CCC(C)SN1C(=O)[C@H](OC)[C@@H]1c1ccccc1Cl` (some centres not stated) displayed an inhibition in assay [3] of 30%.

`CCSSc1cccc([N+](=O)[O-])c1`: the MIC in [4] was found to be 8 µg/mL (≈ 37.2 µM); in assay [5], 64 µg/mL (≈ 297 µM); in [2], 8 µg/mL (≈ 37.2 µM). Moreover, the zone of inhibition at 20 µg/disc in assay [1] stood at 45 mm; in assay [6], 40 mm.

Consider `CCCCCCCCCCOC(=O)SSCCO`, for which the outcome in assay [7] was Active.

On to `CSSCc1ccc([N+](=O)[O-])cc1`, for which 32 µg/mL (≈ 149 µM) was the least that counted as inhibitory in assay [4] (MIC). In assay [2], the outcome was Active.

In turn, `CSSCCNC(=O)CCNC(=O)[C@@H](O)C(C)(C)COP(=O)(O)OP(=O)(O)OC[C@H]1O[C@@H](n2cnc3c(N)ncnc32)[C@H](O)[C@@H]1OP(=O)(O)O` had a negative logarithm of the IC50 (pIC50) in assay [8] of 4.24.

As to `CSSc1ccc(C)c(C)c1`, in assay [1], the zone of inhibition at 20 µg/disc was 10 mm.

In the case of `CCCSSc1ccc([N+](=O)[O-])cc1`, the MIC in assay [4] is 1 µg/mL (≈ 4.36 µM); in assay [5], 16 µg/mL (≈ 69.8 µM); in assay [10], 64 µg/mL (≈ 279 µM); in assay [2], 16 µg/mL (≈ 69.8 µM). Besides, the zone of inhibition at 20 µg/disc in [1] came to 43 mm. This compound came in with an inhibition in assay [9] of 91%.

As to `CSSc1ccc(NC(C)=O)cc1`, in assay [1], the zone of inhibition at 20 µg/disc was 20 mm.

For the compound `CSSCCc1ccc([N+](=O)[O-])cc1`, inhibition of growth in assay [4] (MIC) required 64 µg/mL (≈ 279 µM). Further, the result in assay [2] was Active.

Regarding `CO[C@H]1C(=O)N(SC)[C@H]1c1ccccc1Cl`, the inhibition in [3] is 89%.

Turning to `CCSSc1ccccc1[N+](=O)[O-]`, the values for the MIC in assay [4], in assay [5] and in assay [2] were 16 µg/mL (≈ 74.3 µM), 32 µg/mL (≈ 149 µM) and 16 µg/mL (≈ 74.3 µM), respectively. Besides, the results for the zone of inhibition at 20 µg/disc in assay [1] and in assay [6] were 40 mm and 35 mm, respectively.

In the case of `CSSc1ccc(F)c(F)c1`, the zone of inhibition at 20 µg/disc in assay [1] came out at 11 mm.

With `CCC(C)SSc1cccc([N+](=O)[O-])c1` (configuration not stated), the MIC in assay [4] was determined as 8 µg/mL (≈ 32.9 µM); in assay [5], 32 µg/mL (≈ 131 µM); in assay [2] it was 8 µg/mL (≈ 32.9 µM). The zone of inhibition at 20 µg/disc amounted to 45 mm in assay [1] and 41 mm in [6].

Turning to `O=C(O)c1cc([N+](=O)[O-])ccc1SSc1ccc([N+](=O)[O-])cc1C(=O)O`, the outcome in assay [2] was inactive.

`CSSc1ccccc1CO`: the zone of inhibition at 20 µg/disc in [1] came to 14 mm.

Turning to `CCSSc1ccc([N+](=O)[O-])cc1`, the MIC was found to be 0.25 µg/mL (≈ 1.16 µM) in assay [4], 16 µg/mL (≈ 74.3 µM) in [5], 16 µg/mL (≈ 74.3 µM) in assay [10] and 1 µg/mL (≈ 4.64 µM) in assay [2]. For the same compound, in assay [9], the inhibition was found to be 98%.

Take `CCCCSSc1ccc([N+](=O)[O-])cc1`: the MIC came out at 1 µg/mL (≈ 4.11 µM) in assay [4], 32 µg/mL (≈ 131 µM) in [5], 96 µg/mL (≈ 394 µM) in [10] and 1 µg/mL (≈ 4.11 µM) in assay [2]. For the same compound, the inhibition in [9] stood at 93%.

For `CCC(C)SSc1ccc([N+](=O)[O-])cc1` (configuration not stated), the MIC came out at 0.5 µg/mL (≈ 2.05 µM) in [4], 1 µg/mL (≈ 4.11 µM) in [5], 128 µg/mL (≈ 526 µM) in assay [10] and 0.8 µg/mL (≈ 3.29 µM) in assay [2]. For the same compound, the inhibition in [9] was 96%.

In the case of `CC(C)SSc1ccc([N+](=O)[O-])cc1`, the MIC in assay [4] is 0.125 µg/mL (≈ 0.545 µM); in [5], below 0.125 µg/mL; in assay [10], 96 µg/mL (≈ 419 µM); in assay [2], below 0.125 µg/mL. The compound further had an inhibition in assay [9] of 98.5%.

Take `CSSc1ccccn1`: in assay [1], the zone of inhibition at 20 µg/disc was determined as 23 mm.

For `CC(C)SSc1ccccc1[N+](=O)[O-]`, the MIC in assay [4] stood at 32 µg/mL (≈ 140 µM); in assay [5] it was 32 µg/mL (≈ 140 µM); in assay [2] it was 16 µg/mL (≈ 69.8 µM). For the same compound, the zone of inhibition at 20 µg/disc in assay [1] was 31 mm; in [6] it was 27 mm.

Consider `CSSc1ccccc1[N+](=O)[O-]`, for which the MIC came out at 16 µg/mL (≈ 79.5 µM) in assay [4], 32 µg/mL (≈ 159 µM) in assay [5] and 16 µg/mL (≈ 79.5 µM) in assay [2]. In addition, the figures for the zone of inhibition at 20 µg/disc in assay [1] and in [6] were 37 mm and 31 mm, respectively.

Consider `CCC(C)SSc1ccccc1[N+](=O)[O-]` (configuration not stated), for which the minimal inhibitory concentration (MIC) in assay [4], in assay [5] and in assay [2] was 32 µg/mL (≈ 131 µM) throughout. Besides, the figures for the zone of inhibition at 20 µg/disc in assay [1] and in assay [6] were 24 mm and 23 mm, respectively.

Take `CC1(C)S[C@@H]2[C@H](NC(=O)Cc3ccccc3)C(=O)N2[C@H]1C(=O)O` [PENICILLIN G]: the zone of inhibition at 20 µg/disc in [1] turned out to be 33 mm. Further, the figures for the MIC in assay [5] and in assay [2] were 64 µg/mL (≈ 191 µM) and 0.03 µg/mL (≈ 0.0897 µM), respectively.

Consider `CSSc1ccc([N+](=O)[O-])cc1`, for which the MIC worked out at 1 µg/mL (≈ 4.97 µM) in assay [4], 32 µg/mL (≈ 159 µM) in assay [5], 16 µg/mL (≈ 79.5 µM) in assay [10] and 16 µg/mL (≈ 79.5 µM) in [2]. Besides, the zone of inhibition at 20 µg/disc in assay [1] is 35 mm. In addition, in assay [9], the inhibition is 94%.

On to `CC(C)SSc1cccc([N+](=O)[O-])c1`, for which the MIC in [4] was 1 µg/mL (≈ 4.36 µM); in [5], 16 µg/mL (≈ 69.8 µM); in assay [2], below 0.125 µg/mL.

As for `CSSc1cccc([N+](=O)[O-])c1`, the MIC is 8 µg/mL (≈ 39.7 µM) in assay [4], 64 µg/mL (≈ 318 µM) in assay [5] and 16 µg/mL (≈ 79.5 µM) in assay [2]. Further, the zone of inhibition at 20 µg/disc came to 36 mm in assay [1] and 43 mm in assay [6].

What is called MIC is the lowest concentration found to suppress growth. Lower therefore signals a more susceptible organism. For orientation: inhibition means the share of the control response that was lost under treatment. Usually pIC50 stands for the IC50 on a negative log10 scale, so that one unit is a factor of ten. A high value points to a low IC50.
